Data set [1] concerns MIA PaCa-2. Kind of data set: Cytotoxicity against human MIA PaCa-2 cells assessed as maximum cell growth inhibition incubated for 72 hrs by MTS assay relative to control. The class given is functional. The gist of the method: (§1)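 Cells from the 20-line panel were seeded the day before dosing, then exposed to compound for 72 h. MTS was added, followed by 4 h at 37 °C, and absorbance was read. Nine serial 3.16-fold dilutions were tested, top 198 μM, in duplicate. MI% is the maximum inhibitory effect across the tested concentration range.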

The next data set deals with CCRF-CEM. Put plainly: Cytotoxicity against human CCRF-CEM cells assessed as maximum cell growth inhibition incubated for 72 hrs by MTS assay relative to control. The class given is functional. The gist of the method: as §1
The next data set concerns Z-138. Kind of data set: Cytotoxicity against human Z138 cells assessed as cell death incubated for 72 hrs by MTS assay. The class given is functional. Particulars: read-out: LC50 (the source's name). The gist of the method: (§2)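 Contracted MTS assay. Cells seeded the day before treatment and exposed 72 h to nine serial concentrations (3.16-fold steps, top 198 μM), tested in duplicate. MTS added, then 4 h at 37 °C and absorbance read. LC50 is the concentration killing 50% of cells. MI% is the maximum inhibition over the tested range.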

The next data set has as its system HepG2. Kind of data set: Cytotoxicity against human HepG2 cells assessed as maximum cell growth inhibition incubated for 72 hrs by MTS assay relative to control. Type of data set: functional. The gist of the method: as §1
Data set [2] is described as follows: Cytotoxicity against human HS 445 cells assessed as cell death incubated for 72 hrs by MTS assay. Type of data set: functional. The following applies: read-out: LC50 (the source's name). A digest of the protocol: as §2
The test system of a further data set is MCF7. Kind of data set: Cytotoxicity against human MCF7 cells assessed as cell death incubated for 72 hrs by MTS assay. Type of data set: functional. The following applies: read-out: LC50 (the source's name). The gist of the method:
as §2

A further data set relates to Jurkat. Put plainly: Cytotoxicity against human Jurkat cells assessed as maximum cell growth inhibition incubated for 72 hrs by MTS assay relative to control. Type of data set: functional. The gist of the method:
as §1

For data set [3], the system named is RL. Kind of data set: Cytotoxicity against deoxynucleotidyl transferase-negative human RL cells assessed as cell death preincubated with adenosine kinase inhibitor, A-134974 for 5 mins followed by compound addition and […]. Type of data set: functional, cell-based.
The next data set concerns SW-620. Put plainly: Cytotoxicity against human SW620 cells assessed as maximum cell growth inhibition incubated for 72 hrs by MTS assay relative to control. The class given is functional. A digest of the protocol: as §1
Another data set deals with HL-60. Kind of data set: Cytotoxicity against human HL-60 cells assessed as cell death incubated for 72 hrs by MTS assay. The class given is functional. Particulars: read-out: LC50 (the source's name). A digest of the protocol:
as §2

Another data set relates to K562. Put plainly: Cytotoxicity against human K562 cells assessed as maximum cell growth inhibition incubated for 72 hrs by MTS assay relative to control. The class given is functional. A digest of the protocol:
as §1

Data set [4] in a line: Metabolic stability in pooled cryopreserved human hepatocytes assessed as half life at 1 uM incubated for 60 mins by HPLC-MS/MS analysis. The class given is ADME, cell-based, Hepatocyte. The gist of the method:
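Pooled cryopreserved human hepatocytes were thawed, washed and resuspended in Krebs–Henseleit buffer, pH 7.3. Compound was added at 1 μM final and incubated 0 and 60 min at 37 °C/5% CO2. Reactions were stopped with acetonitrile, centrifuged, and the supernatant analysed by HPLC-MS/MS.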

A further data set deals with THP-1. Kind of data set: Cytotoxicity against human THP-1 cells assessed as maximum cell growth inhibition incubated for 72 hrs by MTS assay relative to control. Type of data set: functional. A digest of the protocol: as §1
For data set [5], the system named is RL. Kind of data set: Cytotoxicity against human RL cells assessed as maximum cell growth inhibition incubated for 72 hrs by MTS assay relative to control. The class given is functional. A digest of the protocol: as §1
A further data set relates to HEL 92.1.7. Kind of data set: Cytotoxicity against human HEL 92.1.7 cells assessed as maximum cell growth inhibition incubated for 72 hrs by MTS assay relative to control. The class given is functional. A digest of the protocol: as §1
The test system of data set [6] is MIA PaCa-2. Put plainly: Cytotoxicity against human MIA PaCa-2 cells assessed as cell death incubated for 72 hrs by MTS assay. Particulars: read-out: LC50 (the source's name). Type of data set: functional. A digest of the protocol:
as §2

Active and inactive are the calls of the source. The calls are words filed in the database; no cut-off is given here.

Regarding `C[C@@H](NP(=O)(OC[C@@H]1C[C@@H](O)[C@H](n2cnc3c(N)ncnc32)O1)Oc1cccc2ccccc12)C(=O)OCc1ccccc1` (stereo partly specified), the Imax with MIA PaCa-2 [1] is 98%; in the data set with CCRF-CEM, 100%; in the data set with HepG2, 95%; in the data set on Jurkat it was 100%; in the data set on SW-620 it was 93%; with K562, 97%. Further, the values for the Imax with THP-1, in the data set with RL [5] and in the data set with HEL 92.1.7 were 99%, 96% and 98%, respectively. Besides, the CC50 in the data set on Z-138 worked out at 6.32 µM; in data set [2], 10.2 µM; in the data set with MCF7, 1.39 µM; in the data set with HL-60, 6.37 µM; in the data set on MIA PaCa-2 [6] it was 3.73 µM. For the same compound, the outcome in the data set on RL [3] was Active. Further, the half-life at 1 µM in data set [4] came to 43.4 min.

The values above are taken from ChEMBL document CHEMBL5236602, “Synthesis and Characterization of NUC-7738, an Aryloxy Phosphoramidate of 3'-Deoxyadenosine, as a Potential Anticancer Agent” (J Med Chem, 2022).
